Results from different studies.
Protocols differ between the studies behind these lines.
HTR2B: 5-hydroxytryptamine receptor 2B (HTR2B, Homo sapiens, UniProt P41595)
mraY: mraY (Staphylococcus aureus, UniProt Q2FZ93)

SMILES | target | assay | conditions | inhibition [%]
CC[N+]1(C)CCc2cc(OC)c(OC)c3c2C1Cc1cccc(OC)c1-3 (stereo not drawn) | HTR2B | ligand displacement, radioligand | 10 µM | 26
NC/C(=C\F)COc1cccc(Cn2c(=S)[nH]c(=O)c3[nH]cnc32)c1 | B2 bradykinin receptor (BDKRB2, Homo sapiens, UniProt P30411) | ligand displacement, radioligand | 10 µM | < 50
CCCCCCC#Cc1cncc(-c2nnc(SCc3cc(C(F)(F)F)cc(C(F)(F)F)c3)n2CCCN)c1 | mraY | cell-free assay, inhibitor | 250 µM | 53
CCN1/C(=C/C(C)=O)Sc2ccc(F)cc21 | Gastrin/cholecystokinin type B receptor (CCKBR, Homo sapiens, UniProt P32239) | ligand displacement, radioligand | 10 µM | 1.43
COc1cc2c3c(c1OC)-c1c(OC)ccc(NC(C)=O)c1CC3N(C)CC2 (stereo not drawn) | HTR2B | ligand displacement, radioligand | 10 µM | 20
CCCCCCC#Cc1cncc(-c2nnc(SC[C@H]3O[C@@H](n4ccc(=O)[nH]c4=O)[C@H](O)[C@@H]3O)n2C)c1 | mraY | cell-free assay, inhibitor | 250 µM | 0
COc1cc2c3c(c1OC)-c1c(OC)ccc(N4CCOCC4)c1CC3N(C)CC2 (stereo not drawn) | HTR2B | ligand displacement, radioligand | 10 µM | 80
CCCCCCC#Cc1cncc(-c2nnc(SC[C@H]3O[C@@H](n4ccc(=O)[nH]c4=O)[C@H](O)[C@@H]3O)n2CCCN)c1 | mraY | cell-free assay, inhibitor | 250 µM | 44
Cc1cc(F)cc2c(CCC(=O)N[C@@H]3C(=O)NC[C@H]3O)c(-c3ccc(F)cc3)[nH]c12 | Substance-P receptor (TACR1, Homo sapiens, UniProt P25103) | cell-free assay | 10 µM | 25
Cc1cc(O)c(-c2ccc([C@@H](C)CN(C)C)cc2)c2c1[nH]c(=O)c1sccc12 | Acylglycerol kinase, mitochondrial (Homo sapiens, UniProt Q53H12) | enzyme activity, inhibitor | 0.1 µM, lysate | 1.28
CCCCCCC#Cc1cncc(-c2nnc(SCc3ccc(Cl)cc3)n2CCO)c1 | mraY | cell-free assay, inhibitor | 250 µM | 0
COc1cc2c3c(c1OC)-c1c(OC)ccc(-c4ccc(C#N)cc4)c1CC3N(C)CC2 (stereo not drawn) | 5-hydroxytryptamine receptor 2C (HTR2C, Homo sapiens, UniProt P28335) | ligand displacement, radioligand | 10 µM | 24
